# Measured values of several laboratories.
# CDK18: Cyclin-dependent kinase 18 (CDK18, Homo sapiens, UniProt Q07002)
# CDK18 with cyclin Y: Cyclin-dependent kinase 18, with cyclin Y (CDK18, Homo sapiens, UniProt Q07002)
SMILES,target,observed,mode,technique,concentration,quantity,value
C=CC(=O)N1CCC([C@@H]2CCNc3c(C(N)=O)c(-c4ccc(Oc5ccccc5)cc4)nn32)CC1,CDK18,enzyme activity,inhibitor,,1 µM,inhibition,9%
C1=C/COCc2cc(ccc2OCCN2CCCC2)Nc2nccc(n2)-c2cccc(c2)COC/1,CDK18,binding,,,0.1 µM,remaining binding,92%
CCCCC(=O)Nc1ccc(-c2ccc3ncn(CCC)c(=O)c3c2)cn1,CDK18,binding,,competition with immobilised ligand,0.5 µM,remaining binding,100%
COc1ccc2oc(-c3ccc4nc(N)oc4c3)c/c(=N\c3ccccc3NC(=O)CCN)c2c1,CDK18 with cyclin Y,binding,,,1 µM,remaining binding,108%
COc1ccc2[nH]c3c4[nH]c5ccc(OC)cc5c4c4c(c3c2c1)C(=O)NC4=O,CDK18,binding,,,1 µM,remaining binding,80%
CC(C)S(=O)(=O)c1ccc2nccc(Nc3ccc4sc(C5CCCC5)nc4c3)c2c1,CDK18 with cyclin Y,enzyme activity,inhibitor,,1 µM,activity vs control,104%
Cc1ccc(NC(=O)c2ccnc(C(F)(F)F)c2)cc1-c1cc(OCCO)nc(N2CCOCC2)c1,CDK18,binding,,,1 µM,remaining binding,100%
C=CC(=O)N1CCC[C@@H](n2nc(-c3ccc(Oc4ccccc4)cc3)c3c(N)ncnc32)C1,CDK18,enzyme activity,inhibitor,,1 µM,inhibition,3%
